Data from ChEMBL document CHEMBL5223160, “Lipase-Catalyzed Synthesis and Biological Evaluation of N-Picolineamides as Trypanosoma cruzi Antiproliferative Agents” (ACS Med Chem Lett, 2023).
Active and inactive are the calls of the source. No cut-off for these calls is given here.

What was measured:
Vero = test: Cytotoxicity against african green monkey Vero cells at 10 to 600 uM incubated for 72 hrs by resazurin dye based fluorescence assay; format: toxicity, cell-based; conditions: chlorocebus sabaeus, dose 10-600 µM
How it was run: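 Vero cells were exposed to compounds at 10–600 μM for 72 h at 37 °C. Viability was read by resazurin fluorescence at 590 nm. CC50 was taken as the concentration reducing cell proliferation by 50%, reported ± standard deviation.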

Trypanosoma cruzi [1] = test: Antitrypanosomal activity against GFP-expressing intracellular Trypanosoma cruzi Y trypomastigotes infected in african green monkey Vero cells assessed as decrease in infection level incubated for 72 hrs by fluorescence based microplate reader analysis; format: functional, organism-based
How it was run: (§1)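 Vero cells infected with GFP-expressing T. cruzi Y-strain parasites. After parasite removal, compounds were added at one-tenth of their Vero CC50. At 72 h postinfection, cells were lysed and parasite fluorescence was read. Percentage of infected cells and amastigotes per 100 cells were also determined, with nifurtimox as reference.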

Trypanosoma cruzi [2] = test: (§2) Antitrypanosomal activity against GFP-expressing intracellular Trypanosoma cruzi Y trypomastigotes infected in african green monkey Vero cells assessed as decrease in number of amastigotes/100 cells incubated for 72 hrs by fluorescence based microplate reader analysis; format: functional, organism-based; how it was run: as §1
Trypanosoma cruzi [3] = test: as §2, with “reduction” for “decrease”, “infected cell percentage at 20 uM” for “number of amastigotes/100 cells”, “hrs in the presence of nifurtimox” for “hrs”; format: functional, organism-based
How it was run: (§3)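 GFP T. cruzi Y-infected Vero cells were cotreated after parasite removal with nifurtimox at 35 μM plus test compound at 20 μM or 40 μM. At 72 h postinfection, percentage of infected cells was determined against nontreated infected controls. Significance was set at p < 0.05.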

Trypanosoma cruzi [4] = test: Antitrypanosomal activity against GFP-expressing intracellular Trypanosoma cruzi Y trypomastigotes infected in african green monkey Vero cells assessed as inhibition of parasite proliferation incubated for 72 hrs by fluorescence based microplate reader analysis
Trypanosoma cruzi [5] = test: as §2, with “reduction” for “decrease”, “infected cell percentage at 40 uM” for “number of amastigotes/100 cells”, “hrs in the presence of nifurtimox” for “hrs”; format: functional, organism-based; how it was run: as §3

SMILES	Activity (Vero)	also measured
CCCCCCCCCCCC(=O)NCc1ccncc1	Non-Toxic	–
CC(=O)NCc1ccncc1	Non-Toxic	–
CCCCCCCC/C=C\CCCCCCCC(=O)NCc1ccccn1	Non-Toxic	–
CCCCC/C=C/C/C=C/CCCCCCCC(=O)O	Toxic	–
CCCCC/C=C\C/C=C\CCCCCCCC(=O)NCc1cccnc1	Non-Toxic	–
CCCCCCCCCCCCCCCC(=O)NCc1ccncc1	Non-Toxic	–
CCCCCCCCCCCCCCCCCC(=O)NCc1cccnc1	Non-Toxic	–
CCCCCCCCCCCCCCCCCC(=O)NCc1ccncc1	Non-Toxic	–
CCCCCCCCCCCCCCCCCC(=O)NCc1ccccn1	Non-Toxic	Activity (Trypanosoma cruzi [1]): Active; Activity (Trypanosoma cruzi [2]): Active; Activity (Trypanosoma cruzi [3]): Active; IC50 (Trypanosoma cruzi [4]): 16.4 µM
CC/C=C\C/C=C\C/C=C\CCCCCCCC(=O)NCc1cccnc1	Non-Toxic	–
CCCCCCCC/C=C\CCCCCCCC(=O)NCc1cccnc1	Non-Toxic	–
CCCCCCCC/C=C/CCCCCCCC(=O)NCc1ccccn1	Non-Toxic	Activity (Trypanosoma cruzi [1]): Active; Activity (Trypanosoma cruzi [2]): Active; Activity (Trypanosoma cruzi [5]): Active; IC50 (Trypanosoma cruzi [4]): 47.6 µM
CCCCCCCC/C=C/CCCCCCCC(=O)NCc1ccncc1	Non-Toxic	–
CCCCCCCC/C=C/CCCCCCCC(=O)NCc1cccnc1	Non-Toxic	–
CCCCCCCCCCCC(=O)NCc1ccccn1	Non-Toxic	IC50 (Trypanosoma cruzi [4]): > 100 µM
CCCCCCCCC/C=C\CCCCCCC(=O)O	Toxic	–
CCCCC/C=C\C/C=C\CCCCCCCC(=O)NCc1ccccn1	Non-Toxic	–
CCCCCCCCCCCC(=O)NCc1cccnc1	Non-Toxic	–
CCCCCC(=O)NCc1ccncc1	Non-Toxic	–
CC/C=C\C/C=C\C/C=C\CCCCCCCC(=O)NCc1ccccn1	Non-Toxic	–
CC/C=C/C/C=C/C/C=C/CCCCCCCC(=O)O	Toxic	–
